According to ChEMBL document CHEMBL1138354, “2-(2'-((dimethylamino)methyl)-4'-(fluoroalkoxy)-phenylthio)benzenamine derivatives as serotonin transporter imaging agents” (J Med Chem, 2007):

Columns and labels:
[1] = tested on: Nucleic Acid; assay: Ratio of drug level in hypothalamus to cerebellum in rat after 120 mins; assay type: ADME, tissue-based; conditions: in vivo, 2 h
Procedure, shortened: (§1)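 Rats, 3 per group, given ¹⁸F tracer (10–100 μCi, 0.2 ml sterile water with 1 mg/mL BSA) into the femoral vein under isoflurane. Brain regions, including hypothalamus, striatum and cerebellum, dissected, weighed and counted. % dose/g calculated against a 1% diluted aliquot of the dose. Region/cerebellum ratio is region %dose/g divided by cerebellum %dose/g. SD of the ratio propagated from both means and SDs.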

[2] = biological target: Sodium-dependent dopamine transporter (Homo sapiens, UniProt Q01959); assay: Displacement of [125I]N-(3'-iodopropen-2'yl)-2-beta-carbomethoxy-3-beta-(4-chlorophenyl)tropane from DAT expressed in LLCPK1 cells; assay type: cell-based, LLC-PK1
Procedure, shortened: (§2)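 Membrane homogenates from LLC-PK1 cells, each line overexpressing one transporter. Membranes (30–80 μg protein) in 50 mM Tris-HCl pH 7.4, 120 mM NaCl, 5 mM KCl, 0.1% BSA. Radioligands: 0.09 nM for SERT, 0.06 nM for DAT, 0.06 nM for NET. Competitor at 8–10 concentrations, 10⁻¹⁰ to 10⁻⁵ M. Incubated 1 hr at room temperature. Filtered on PEI-presoaked glass fiber and gamma counted. Ki from nonlinear regression, n = 3.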

[3] = biological target: Sodium-dependent serotonin transporter (Homo sapiens, UniProt P31645); assay: Displacement of [125I]5-iodo-2-[[2,2-[(dimethylamino)methyl]phenyl]thio]benzyl alcohol from SERT expressed in LLCPK1 cells; assay type: cell-based, LLC-PK1; procedure, shortened: as §2
[4] = biological target: Sodium-dependent noradrenaline transporter (Homo sapiens, UniProt P23975); assay: Displacement of [125I]iodonisoxetine from NET expressed in LLCPK1 cells; assay type: cell-based, LLC-PK1; procedure, shortened: as §2
[5] = tested on: Brain; assay: Biodistribution in iv dosed rat brain after 30 mins; assay type: ADME, organism-based; conditions: in vivo, 0.5 h
Procedure, shortened: (§3)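 [18F]-labeled tracer was given to rats under isoflurane anesthesia: 0.2 ml sterile water with 1 mg/mL BSA and 10–100 μCi, into the femoral vein. Three rats per group. Animals were killed by cervical dislocation under anesthesia at the stated time. Organs were removed, weighed and counted. Uptake was calculated as percent dose against a 1% aliquot of the injected dose counted alongside.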

[6] = tested on: Brain; assay: Biodistribution in iv dosed rat brain after 120 mins; assay type: ADME, organism-based; conditions: in vivo, 2 h; procedure, shortened: as §3
[7] = tested on: Nucleic Acid; assay: Ratio of drug level in hypothalamus to cerebellum in rat after 30 mins; assay type: ADME, tissue-based; conditions: in vivo, 0.5 h; procedure, shortened: as §1
[8] = Partition coefficient, log P at pH 7.4; assay type: physicochemical; conditions: octanol/water

Sequence of Sodium-dependent dopamine transporter (Q01959 whole entry): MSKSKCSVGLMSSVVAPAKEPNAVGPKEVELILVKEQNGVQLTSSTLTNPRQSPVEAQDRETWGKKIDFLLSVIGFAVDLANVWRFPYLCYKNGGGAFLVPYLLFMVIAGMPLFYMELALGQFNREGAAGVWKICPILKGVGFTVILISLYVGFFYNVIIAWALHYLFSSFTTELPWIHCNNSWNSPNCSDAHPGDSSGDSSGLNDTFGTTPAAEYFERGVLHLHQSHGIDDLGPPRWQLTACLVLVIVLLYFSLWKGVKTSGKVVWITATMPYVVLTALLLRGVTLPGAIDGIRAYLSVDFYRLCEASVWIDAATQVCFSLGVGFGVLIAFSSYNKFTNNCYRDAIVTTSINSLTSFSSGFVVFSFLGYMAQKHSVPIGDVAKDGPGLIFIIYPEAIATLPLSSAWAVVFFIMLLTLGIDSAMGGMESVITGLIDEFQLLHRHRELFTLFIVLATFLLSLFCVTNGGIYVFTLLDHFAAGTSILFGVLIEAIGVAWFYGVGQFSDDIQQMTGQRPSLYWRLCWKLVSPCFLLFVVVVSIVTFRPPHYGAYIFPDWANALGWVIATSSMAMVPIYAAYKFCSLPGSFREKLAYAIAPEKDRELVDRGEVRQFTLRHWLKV
Sequence of Sodium-dependent serotonin transporter (P31645 whole entry): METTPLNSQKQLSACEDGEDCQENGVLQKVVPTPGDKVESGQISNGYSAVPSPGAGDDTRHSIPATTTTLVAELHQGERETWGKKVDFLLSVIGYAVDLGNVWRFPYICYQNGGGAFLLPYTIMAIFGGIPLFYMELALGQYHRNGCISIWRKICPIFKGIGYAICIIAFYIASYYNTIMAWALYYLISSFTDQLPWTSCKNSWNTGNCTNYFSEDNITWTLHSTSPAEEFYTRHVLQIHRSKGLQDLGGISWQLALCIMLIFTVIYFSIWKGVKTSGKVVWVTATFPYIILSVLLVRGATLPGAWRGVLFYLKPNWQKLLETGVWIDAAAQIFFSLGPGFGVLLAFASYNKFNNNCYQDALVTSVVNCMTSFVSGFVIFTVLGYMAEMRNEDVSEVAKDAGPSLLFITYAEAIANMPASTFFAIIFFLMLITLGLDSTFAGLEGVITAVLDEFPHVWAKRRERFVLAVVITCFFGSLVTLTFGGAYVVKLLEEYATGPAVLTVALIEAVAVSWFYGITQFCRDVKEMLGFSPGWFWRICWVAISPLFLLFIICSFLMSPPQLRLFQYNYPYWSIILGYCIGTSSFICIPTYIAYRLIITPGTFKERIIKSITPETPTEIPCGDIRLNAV
Sequence of Sodium-dependent noradrenaline transporter (P23975 whole entry): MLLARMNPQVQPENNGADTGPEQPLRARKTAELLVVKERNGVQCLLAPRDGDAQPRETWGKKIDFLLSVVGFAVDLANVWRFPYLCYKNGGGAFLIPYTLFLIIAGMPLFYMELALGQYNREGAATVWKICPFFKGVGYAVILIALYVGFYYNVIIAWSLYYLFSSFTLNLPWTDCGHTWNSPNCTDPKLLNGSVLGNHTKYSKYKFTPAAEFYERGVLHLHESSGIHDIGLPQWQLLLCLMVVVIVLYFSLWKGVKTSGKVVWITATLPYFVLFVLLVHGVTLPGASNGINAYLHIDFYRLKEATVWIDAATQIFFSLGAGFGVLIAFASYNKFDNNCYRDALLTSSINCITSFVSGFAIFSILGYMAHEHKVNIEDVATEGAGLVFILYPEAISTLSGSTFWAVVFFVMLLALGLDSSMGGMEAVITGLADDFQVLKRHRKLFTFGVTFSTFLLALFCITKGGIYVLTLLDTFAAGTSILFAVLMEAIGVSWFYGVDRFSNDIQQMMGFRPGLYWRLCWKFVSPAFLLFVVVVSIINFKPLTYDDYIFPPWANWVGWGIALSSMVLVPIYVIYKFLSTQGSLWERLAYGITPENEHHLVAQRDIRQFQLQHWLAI

| SMILES | Ratio [1] | Ki [2] [nM] | Ki [3] [nM] | Ki [4] [nM] | Drug uptake [5] [%ID] | Drug uptake [6] [%ID] | Ratio [7] | logD [8] |
| --- | --- | --- | --- | --- | --- | --- | --- | --- |
| CN(C)Cc1cc(OCCF)ccc1Sc1ccc(F)cc1N | 4.34 | > 1000 | 0.1 | 37 | 2.23 | 2.57 | 2.78 | – |
| CN(C)Cc1cc(OCC[18F])ccc1Sc1ccc(Cl)cc1N | – | – | – | – | – | – | – | 2.71 |
| CN(C)Cc1cc(OCCF)ccc1Sc1ccc(Br)cc1N | 3.7 | > 1000 | 0.05 | 114 | 1.88 | 2.16 | 2.04 | – |
| CN(C)Cc1cc(OCCCF)ccc1Sc1ccc(F)cc1N | 4.36 | > 1000 | 0.95 | 95 | 1.43 | 1.32 | 2.66 | – |
| CN(C)Cc1cc(OCCCF)ccc1Sc1ccc(Br)cc1N | 4.17 | > 1000 | 0.15 | > 1000 | 1.12 | 1.15 | 1.93 | – |
| CN(C)Cc1cc(OCC[18F])ccc1Sc1ccc(F)cc1N | – | – | – | – | – | – | – | 2.47 |
| CN(C)Cc1cc(OCCC[18F])ccc1Sc1ccc(Br)cc1N | – | – | – | – | – | – | – | 3.3 |
| CN(C)Cc1cc(OCCO)ccc1Sc1ccc(F)cc1N | – | > 1000 | 1.2 | 56 | – | – | – | – |
| CN(C)Cc1cc(OCCC[18F])ccc1Sc1ccc(F)cc1N | – | – | – | – | – | – | – | 2.65 |
| CN(C)Cc1cc(OCCCO)ccc1Sc1ccc(Br)cc1N | – | > 1000 | 0.21 | 279 | – | – | – | – |
| CN(C)Cc1cc(OCCC[18F])ccc1Sc1ccccc1N | – | – | – | – | – | – | – | 2.54 |

More lines, in order of falling Ki [2], values ahead:

| Ratio [1] | Ki [2] [nM] | Ki [3] [nM] | Ki [4] [nM] | Drug uptake [5] [%ID] | Drug uptake [6] [%ID] | Ratio [7] | logD [8] | SMILES |
| --- | --- | --- | --- | --- | --- | --- | --- | --- |
| 3.77 | 847 | 0.03 | 97 | 1.72 | 1.46 | 2.36 | – | CN(C)Cc1cc(OCCF)ccc1Sc1ccc(Cl)cc1N |
| – | 659 | 17 | 33 | – | – | – | – | CN(C)Cc1cc(O)ccc1Sc1ccccc1N |
| – | 576 | 5 | 14 | – | – | – | – | COc1ccc(Sc2ccccc2N)c(CN(C)C)c1 |
| – | 443 | 1.3 | 7 | – | – | – | – | CN(C)Cc1cc(OCCCO)ccc1Sc1ccccc1N |
| – | 351 | 1.1 | 11 | – | – | – | – | CN(C)Cc1cc(OCCO)ccc1Sc1ccccc1N |
| 7.83 | 340 | 0.25 | 7.5 | 1.85 | 0.63 | 3.79 | – | CN(C)Cc1cc(OCCF)ccc1Sc1ccccc1N |
| 7.67 | 299 | 1.4 | 12 | 1.23 | 0.59 | 3.5 | – | CN(C)Cc1cc(OCCCF)ccc1Sc1ccccc1N |
